Legend:
[1] = Inhibition of Hepatitis C virus genotype 1b Con1 NS5B RNA dependent RNA polymerase activity using Bright-Glo luciferase substrate by cell-based 1b luciferase reporter assay; design: species or system Hepatitis C virus (isolate Con1)
Procedure, shortened: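 Cell-based genotype 1b luciferase reporter replicon assay; EC50 determined in duplicate, values averaged over at least two determinations.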

[2] = Inhibition of HCV full-length NS5B polymerase; design: species or system Hepacivirus hominis
Procedure, shortened: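 Polymerase inhibition with full-length NS5B enzyme in a biochemical assay; IC50 averaged from duplicate measurements, at least two determinations.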

[3] = Plasma concentration in rat at 4 mg/kg, po cassette dosing after 1 hr; assay type: ADME, organism-based; design: dose 4 mg/kg, route oral
Procedure, shortened: (§1)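 Cassette screen: mixture of 4 compounds, each at 4 mg/kg, dosed orally to 2 rats; plasma sampled at 1 h and 2 h, solid-phase extracted and quantified by HPLC-UV or LC/MS against calibration standards in blank plasma (LOQ 7 ng/mL).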

[4] = Plasma concentration in rat at 4 mg/kg, po cassette dosing after 2 hrs; assay type: ADME, organism-based; design: dose 4 mg/kg, route oral; procedure, shortened: as §1
[5] = Half life in human liver microsomes; assay type: ADME
[6] = Permeability across apical to basolateral side in human Caco2 cells; assay type: ADME, cell-based; conditions: Caco-2, read-out: permeability
[7] = Half life in rat liver microsomes; assay type: ADME

EC50 [1] [nM] | IC50 [2] [nM] | concentration at 1 h [3] [nM] | concentration at 2 h [4] [nM] | half-life [5] [h] | Papp A→B [6] [×10⁻⁶ cm/s] | half-life [7] [h] | SMILES
1030 | 370 |  |  |  |  |  | Cc1cc(/C=C/C(=O)O)ccc1NC(=O)C1(NC(=O)c2ccc3c(C4CCCC4)c(-c4ccccn4)n(C)c3c2)CCC1
560 | 230 |  |  |  |  |  | Cn1c(-c2ccccn2)c(C2CCCC2)c2ccc(C(=O)NC3(C(=O)Nc4ccc(/C=C/C(=O)O)cc4F)CCC3)cc21
 | 300 |  |  |  |  |  | Cn1c(-c2ccccn2)c(C2CCCC2)c2ccc(C(=O)NC3(C(=O)Nc4ccc(/C=C/C(=O)O)cc4Cl)CCC3)cc21
> 2500 | 2250 |  |  |  |  |  | Cn1c(-c2ccccn2)c(C2CCCC2)c2ccc(C(=O)NC3(C(=O)Nc4ccc(/C=C/C(=O)O)cc4C(F)(F)F)CCC3)cc21
> 2800 | 1320 |  |  |  |  |  | Cn1c(-c2ccccn2)c(C2CCCC2)c2ccc(C(=O)NC3(C(=O)Nc4c(F)cc(/C=C/C(=O)O)cc4F)CCC3)cc21
250 | 440 |  |  |  |  |  | Cn1c(-c2ccccn2)c(C2CCCC2)c2ccc(C(=O)NC3(C(=O)Nc4ccc(/C=C/C(=O)O)cc4O)CCC3)cc21
79 | 69 |  |  |  |  |  | Cc1cc(NC(=O)C2(NC(=O)c3ccc4c(C5CCCC5)c(-c5ccccn5)n(C)c4c3)CCC2)ccc1/C=C/C(=O)O
130 | 61 |  |  |  |  |  | Cn1c(-c2ccccn2)c(C2CCCC2)c2ccc(C(=O)NC3(C(=O)Nc4ccc(/C=C/C(=O)O)c(F)c4)CCC3)cc21
110 | 100 |  |  |  |  |  | Cn1c(-c2ccccn2)c(C2CCCC2)c2ccc(C(=O)NC3(C(=O)Nc4ccc(/C=C/C(=O)O)c(Cl)c4)CCC3)cc21
230 | 180 |  |  |  |  |  | Cn1c(-c2ccccn2)c(C2CCCC2)c2ccc(C(=O)NC3(C(=O)Nc4ccc(/C=C/C(=O)O)c(C(F)(F)F)c4)CCC3)cc21
170 | 44 |  |  |  |  |  | Cn1c(-c2ccccn2)c(C2CCCC2)c2ccc(C(=O)NC3(C(=O)Nc4ccc(/C=C/C(=O)O)c(O)c4)CCC3)cc21
32 | 47 | 1100 | 500 | 1.37 |  |  | COc1cc(NC(=O)C2(NC(=O)c3ccc4c(C5CCCC5)c(-c5ccccn5)n(C)c4c3)CCC2)ccc1/C=C/C(=O)O
8 | 340 | 400 |  |  | 17.6 | 0.7 | COc1cc(NC(=O)C2(NC(=O)c3ccc4c(C5CCCC5)c(-c5ccccn5)n(C)c4c3)CCC2)cc(OC)c1/C=C/C(=O)O
24 | 48 | 900 | 400 | 1.07 | 19 |  | CCOc1cc(NC(=O)C2(NC(=O)c3ccc4c(C5CCCC5)c(-c5ccccn5)n(C)c4c3)CCC2)ccc1/C=C/C(=O)O
36 | 130 | 400 | 200 | 2.07 | 19 |  | CCCOc1cc(NC(=O)C2(NC(=O)c3ccc4c(C5CCCC5)c(-c5ccccn5)n(C)c4c3)CCC2)ccc1/C=C/C(=O)O
36 | 110 | 1300 | 800 | 1.9 | 19 |  | CC(C)Oc1cc(NC(=O)C2(NC(=O)c3ccc4c(C5CCCC5)c(-c5ccccn5)n(C)c4c3)CCC2)ccc1/C=C/C(=O)O
55 | 420 |  |  | > 5 |  |  | CC(C)COc1cc(NC(=O)C2(NC(=O)c3ccc4c(C5CCCC5)c(-c5ccccn5)n(C)c4c3)CCC2)ccc1/C=C/C(=O)O
46 | 250 |  |  | 3.85 |  |  | Cn1c(-c2ccccn2)c(C2CCCC2)c2ccc(C(=O)NC3(C(=O)Nc4ccc(/C=C/C(=O)O)c(OCC5CC5)c4)CCC3)cc21
65 | 280 |  |  | 0.833 |  |  | Cn1c(-c2ccccn2)c(C2CCCC2)c2ccc(C(=O)NC3(C(=O)Nc4ccc(/C=C/C(=O)O)c(OC5CCC5)c4)CCC3)cc21
27 | 56 |  |  | 1.45 |  |  | COCCOc1cc(NC(=O)C2(NC(=O)c3ccc4c(C5CCCC5)c(-c5ccccn5)n(C)c4c3)CCC2)ccc1/C=C/C(=O)O
21 | 410 |  |  |  |  |  | CCOc1cc(NC(=O)C2(NC(=O)c3ccc4c(C5CCCC5)c(-c5ccccc5)n(C)c4c3)CCC2)ccc1/C=C/C(=O)O
26 | 330 | 500 | 300 | 1.35 | 18 | 1.73 | CCOc1cc(NC(=O)C2(NC(=O)c3ccc4c(C5CCCC5)c(-c5ccc(Cl)cn5)n(C)c4c3)CCC2)ccc1/C=C/C(=O)O
10 | 330 | 100 | 100 | 1.3 | 9.4 |  | CCOc1cc(NC(=O)C2(NC(=O)c3ccc4c(C5CCCC5)c(-c5cccc(N)n5)n(C)c4c3)CCC2)ccc1/C=C/C(=O)O
21 | 48 |  |  | 0.767 |  |  | CCOc1cc(NC(=O)C2(NC(=O)c3ccc4c(C5CCCC5)c(-c5cnccn5)n(C)c4c3)CCC2)ccc1/C=C/C(=O)O
19 | 460 | 1800 | 2100 | 2.57 | 13 | 1.73 | CCOc1cc(NC(=O)C2(NC(=O)c3ccc4c(C5CCCC5)c(-c5ncc(Br)cn5)n(C)c4c3)CCC2)ccc1/C=C/C(=O)O
12 | 190 | 400 | 100 | 0.733 |  |  | CCOc1cc(NC(=O)C2(NC(=O)c3ccc4c(C5CCCC5)c(-c5cnn(C)c5)n(C)c4c3)CCC2)ccc1/C=C/C(=O)O
12 | 150 |  |  | 0.6 |  |  | CCOc1cc(NC(=O)C2(NC(=O)c3ccc4c(C5CCCC5)c(-c5nccs5)n(C)c4c3)CCC2)ccc1/C=C/C(=O)O
8 | 27 | 500 | 100 |  | 24 |  | CCOc1cc(NC(=O)C(C)(C)NC(=O)c2ccc3c(C4CCCC4)c(-c4ncc(Cl)cn4)n(C)c3c2)ccc1/C=C/C(=O)O
34 | 380 |  |  | 3.25 |  |  | CCOc1cc(NC(=O)C2(NC(=O)c3ccc4c(C5CCCC5)c(-c5ncc(Cl)cn5)n(C)c4c3)CC2)ccc1/C=C/C(=O)O
10 | 200 | 200 |  | 2.15 | 12 |  | COCCOc1cc(NC(=O)C(C)(C)NC(=O)c2ccc3c(C4CCCC4)c(-c4ncc(Cl)cn4)n(C)c3c2)ccc1/C=C/C(=O)O
